In the library only some 1.9% were active in any assay of this set; here they are far more common.
SR-BI uptake up – SR-BI HDL lipid transfer activation; activation, % at 12.5 µM; CHO ldlA[mSR-BI] cells, DiI-HDL uptake fluorescence, 3 h; 100 = double the neutral-control signal; 0.096% of 320,000 active; AID 504775;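 active means mean replicate activation of at least 60% and every replicate at or above 60%; inconclusive means mean or all-replicate condition met, but not both; inactive means mean below 60% and not all replicates reaching 60%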;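 further: 0% = median plate neutral-control signal and 100% = twice that signal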
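Test system: SR-BI-overexpressing, LDLR-lacking CHO cells; Medium: Ham's F12 with 0.5% BSA, HEPES 25 mM, pH 7.4; Schedule: 3 h, 37 °C; Technique: bottom-read fluorescence, 550/595 nm.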
SR-BI DiI inh – blocks mouse SR-BI lipid uptake from DiI-HDL; Q61009; inhibition, % at 12.5 µM; AID 488896; ldlA[mSR-BI] CHO cells, DiI-HDL uptake fluorescence, 3 h; 0.96% of 320,000 active;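 active means mean replicate inhibition of at least 70% and a set share of replicates each scoring 70 or more; inconclusive means meets just one of the two criteria; inactive means fails both criteria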;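 further: 0% = median of neutral control wells and 100% = median of positive control wells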
Target sequence (Q61009 whole entry, looked up): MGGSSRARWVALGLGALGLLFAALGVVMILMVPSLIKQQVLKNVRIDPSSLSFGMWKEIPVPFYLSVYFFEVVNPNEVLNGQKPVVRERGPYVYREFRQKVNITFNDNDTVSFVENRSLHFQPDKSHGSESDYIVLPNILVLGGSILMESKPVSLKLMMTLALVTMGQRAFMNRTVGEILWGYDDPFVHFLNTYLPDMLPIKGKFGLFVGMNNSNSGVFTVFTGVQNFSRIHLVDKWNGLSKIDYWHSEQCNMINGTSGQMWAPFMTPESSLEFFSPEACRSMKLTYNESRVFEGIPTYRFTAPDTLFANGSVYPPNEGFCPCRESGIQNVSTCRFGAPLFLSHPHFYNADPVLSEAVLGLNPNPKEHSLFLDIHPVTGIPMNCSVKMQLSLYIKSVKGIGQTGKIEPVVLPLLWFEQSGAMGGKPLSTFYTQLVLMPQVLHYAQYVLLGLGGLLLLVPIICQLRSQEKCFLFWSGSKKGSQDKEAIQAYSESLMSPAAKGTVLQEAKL
Neddylation inh – inhibitors of human cullin neddylation. P61081+Q13564. TR-FRET cullin neddylation, biochemical. inhibition, % at 25 µM. 0.58% of 360,000 active; in the data active means inhibition above about 36%
UBC13 polyUb – inhibitors of human UBC13 polyubiquitin chain formation | P61088 | TR-FRET | inhibition, % at 20 µM | 0.47% of 330,000 active; in the data active means inhibition above about 45%, passing the limit was not always enough; inconclusive means no clear call, values can overlap the other calls
Target sequence (P61088 whole entry, looked up): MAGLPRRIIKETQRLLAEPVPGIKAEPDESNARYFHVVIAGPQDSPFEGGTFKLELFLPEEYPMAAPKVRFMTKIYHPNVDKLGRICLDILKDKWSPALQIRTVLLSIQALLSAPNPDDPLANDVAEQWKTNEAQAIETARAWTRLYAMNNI
The depositor's hits bear a star.

Results for CCOc1cc(CNCCO)cc(Br)c1OCc1ccc(Cl)cc1Cl ?
SR-BI uptake up: 18.1; SR-BI DiI inh: -18.1; Neddylation inh: 4.1; UBC13 polyUb: 56.0*

How did CC(C)C[C@@H]1CN=C(N)N1C[C@@H]1CCCN1C[C@@H](C(C)C)N1C[C@@H](Cc2ccccc2)N(CCc2ccc(Cl)c(Cl)c2)C1=N do in these assays?
SR-BI uptake up: 21.7; SR-BI DiI inh: -21.7; Neddylation inh: -4.1; UBC13 polyUb: 15.1

How did COc1ccc(OC)c(NC(=O)c2ccc(OCC(=O)N3CCOCC3)c(OC)c2)c1 do in these assays?
SR-BI uptake up: -72.5; SR-BI DiI inh: 72.5*; Neddylation inh: 4.6; UBC13 polyUb: 1.2

Results for COc1ccc(/C=C2\CCn3c2nc2cc(C(=O)O)ccc2c3=O)cc1OC ?
SR-BI uptake up: 20.9; SR-BI DiI inh: 2.9; Neddylation inh: 2.9; UBC13 polyUb: 2.7

How did COc1ccc2c(c1)cc(C(=O)N/N=C/c1c(O)c(C(=O)O)cc3ccccc13)n2C do in these assays?
SR-BI uptake up: -86.2; SR-BI DiI inh: 86.2*; Neddylation inh: 13.3; UBC13 polyUb: -17.6

What do the screens show for `COc1ccc(NC(=O)c2cc(CC(C)C)nc3ccccc23)cc1`?
SR-BI uptake up: -76.1; SR-BI DiI inh: 76.1*; Neddylation inh: -11.0; UBC13 polyUb: 0.8

How did CCc1nnc(NC(=O)CSc2nnc(COc3ccccc3)n2-c2ccc(C)cc2)s1 do in these assays?
SR-BI uptake up: 9.3; SR-BI DiI inh: -9.3; Neddylation inh: -16.4; UBC13 polyUb: 3.9

How did Nc1ccn(CCCNCC(c2ccccc2)c2ccccc2)c(=O)n1 do in these assays?
Neddylation inh: -9.9

How did Cc1c(C(c2ccc(C(=O)O)cc2)c2c(C)n(C)n(-c3ccccc3)c2=O)c(=O)n(-c2ccccc2)n1C do in these assays?
SR-BI uptake up: -76.2; SR-BI DiI inh: 76.2*; Neddylation inh: -6.3; UBC13 polyUb: -1.1

Results for CCN(c1ccc(NC(=O)CSCc2c(C)noc2C)cc1)C(C)C ?
SR-BI uptake up: -12.7; SR-BI DiI inh: 12.7; Neddylation inh: -22.5; UBC13 polyUb: 2.8

How did O=C(c1ccc(-c2cccc([N+](=O)[O-])c2)o1)N1CCN(c2ccc([N+](=O)[O-])cc2)CC1 do in these assays?
SR-BI uptake up: -71.1; SR-BI DiI inh: 71.1*; Neddylation inh: -11.4; UBC13 polyUb: -5.0

What do the screens show for `N#CC1=CC2CN(Cc3ccccc3)C1C1C(=O)N(c3ccccc3)C(=O)C21` (stereo not given)?
SR-BI uptake up: 1.9; SR-BI DiI inh: -1.9; Neddylation inh: 0.6

How did COc1cc(OC)c(NC(=O)CCNC(=O)Cn2cnc3ccccc3c2=O)cc1Cl do in these assays?
SR-BI uptake up: -18.8; SR-BI DiI inh: 18.8; Neddylation inh: 9.4; UBC13 polyUb: 1.7

What do the screens show for `O=C(/C=C/c1cc[n+](CC(=O)c2ccc3cccc4c3c2CC4)cc1)c1ccc2cccc3c2c1CC3`?
Neddylation inh: 2.1; UBC13 polyUb: 51.2*

Results for COC(=O)c1cc2c(n1S(=O)(=O)c1ccc(C)cc1)C(=O)C(=O)c1[nH]cc(C(=O)OCc3ccccc3)c1-2 ?
SR-BI uptake up: -88.2; SR-BI DiI inh: 88.2*; Neddylation inh: -24.3

Results for Cc1nc(N2CCC(C)CC2)c2nnn(Cc3ccccc3)c2n1 ?
SR-BI uptake up: -81.5; SR-BI DiI inh: 81.5*; Neddylation inh: -9.3; UBC13 polyUb: 15.2

How did COc1ccc(Nc2nc(N3CCOCC3)nc(N3CCOCC3)n2)cc1Cl do in these assays?
SR-BI uptake up: -60.5; SR-BI DiI inh: 60.5; Neddylation inh: 0.4; UBC13 polyUb: 3.0

Results for CCN(CC)c1cc(C)c2cc(NC(=O)c3ccc(Br)o3)ccc2n1 ?
SR-BI uptake up: -73.3; SR-BI DiI inh: 73.3*; Neddylation inh: 23.5; UBC13 polyUb: -8.5

Results for NC(=S)n1[nH]c(-c2ccc([N+](=O)[O-])cc2)c(N=Nc2ccccc2[N+](=O)[O-])c1=O ?
SR-BI uptake up: -89.3; SR-BI DiI inh: 89.3*; Neddylation inh: -41.8

How did Cc1cc(C)n2nc(/C(C#N)=C/c3ccccn3)c(C#N)c2n1 do in these assays?
SR-BI uptake up: -16.5; SR-BI DiI inh: 16.5; Neddylation inh: 39.9*; UBC13 polyUb: -2.1

What do the screens show for `O=c1c2sc3ccccc3c2[nH]c(=S)n1CCN1CCOCC1`?
SR-BI uptake up: 71.3*; SR-BI DiI inh: -71.3; Neddylation inh: -61.9; UBC13 polyUb: 16.1

Results for O=C(O)c1ccc2c(=O)n3c(nc2c1)/C(=C/c1ccc(Cl)c(Cl)c1)CC3 ?
SR-BI uptake up: -11.5; SR-BI DiI inh: 11.5; UBC13 polyUb: 2.0

What do the screens show for `C/C(=N\NC(=O)c1c(Cl)c(C)nn1C)c1cccc(NC(=O)COc2ccccc2)c1`?
SR-BI uptake up: -62.5; SR-BI DiI inh: 62.5; Neddylation inh: 3.2; UBC13 polyUb: -9.4

What do the screens show for `CC(=O)c1ccc(Nc2nc(N3CCOCC3)nc(N3CCOCC3)n2)cc1`?
SR-BI uptake up: 2.8; SR-BI DiI inh: -2.8; Neddylation inh: -20.4; UBC13 polyUb: 5.4

What do the screens show for `C#CCOCCOCCOCCNc1nc(N2CCN(C(=O)CCCCCCCCCCNC(=O)Cn3cc(C[C@@H](C)O)nn3)CC2)nc(N2CCN(C(=O)CCCCCCCCCCNC(=O)[C@H](CO)n3cc(CCCSC)nn3)CC2)n1`?
SR-BI uptake up: -16.6; SR-BI DiI inh: 16.6; Neddylation inh: 0.0; UBC13 polyUb: 17.2

What do the screens show for `Cc1cccc(OCCCC(=O)NNC(=O)c2ccncc2)c1`?
SR-BI uptake up: 21.7; SR-BI DiI inh: -21.7; Neddylation inh: 8.3; UBC13 polyUb: 1.1

What do the screens show for `COc1ccc(Cl)cc1/C=C/c1ccc2cccc(O)c2n1`?
SR-BI uptake up: -83.3; SR-BI DiI inh: 83.3*; Neddylation inh: 4.7; UBC13 polyUb: -21.9

Results for Cc1onc(-c2c(F)cccc2Cl)c1C(=O)OCC(=O)Nc1cccc(S(=O)(=O)N(C)C)c1 ?
SR-BI uptake up: -24.3; SR-BI DiI inh: 24.3; Neddylation inh: -11.2

What do the screens show for `CCOC(=O)c1[nH]c2ccc(F)cc2c1NC(=O)c1ccccc1C(=O)O`?
SR-BI uptake up: 0.8; SR-BI DiI inh: -0.8; Neddylation inh: 29.5; UBC13 polyUb: 3.7

How did Oc1ccc2ccccc2c1CN1CCOCC1 do in these assays?
SR-BI uptake up: 1.0; SR-BI DiI inh: -1.0; Neddylation inh: 27.2; UBC13 polyUb: 4.0

What do the screens show for `Cc1occc1C(=O)N/N=C/C1=C(N2CCOCC2)C(=C/c2ccc(Cl)cc2Cl)/CC1`?
SR-BI uptake up: -86.4; SR-BI DiI inh: 86.4*; Neddylation inh: 38.2

Results for Cc1coc2cc3oc(=O)c(CCC(=O)NCCCn4ccnc4)c(C)c3cc12 ?
SR-BI uptake up: -5.8; SR-BI DiI inh: 5.8; UBC13 polyUb: 21.2

What do the screens show for `O=C(N/N=C/c1cn(-c2ccccc2)nc1-c1ccc(F)cc1)c1ccc(Br)o1`?
SR-BI uptake up: -87.0; SR-BI DiI inh: 87.0*; Neddylation inh: 18.0; UBC13 polyUb: -29.3

What do the screens show for `O=C(Nc1ccc(N2CCCC2)cc1)c1cc2ccccc2o1`?
SR-BI uptake up: -71.6; SR-BI DiI inh: 71.6*; Neddylation inh: 11.3; UBC13 polyUb: -7.6

What do the screens show for `COc1ccc(Cc2c(-c3ccc(F)cc3)nc3ccc(Cl)cn23)c(C)c1`?
Neddylation inh: -3.1

Results for CCOC(=O)c1c(NC(=S)Nc2ccccc2)sc2c1CC(C)(C)SC2 ?
SR-BI uptake up: -95.3; SR-BI DiI inh: 95.3*; Neddylation inh: inactive; UBC13 polyUb: -8.9

How did COc1cc(/C=N/NC(=O)c2cc3c(ccc4ccccc43)o2)cc(OC)c1O do in these assays?
SR-BI uptake up: 17.3; SR-BI DiI inh: -17.3; Neddylation inh: 42.4*; UBC13 polyUb: 16.0
